Data as given in ChEMBL document CHEMBL4422635, “Structure-Based Discovery of a Subtype-Selective Inhibitor Targeting a Transient Receptor Potential Vanilloid Channel” (J Med Chem, 2019).
Activity calls are given as the source filed them. No cut-off for these calls is given here.

Tests used:
Assay type in all cases: cell-based
[1] = organism: Mus musculus; experiment: Antagonist activity at mouse LPA-induced TRPV2/LPAR1 expressed in HEK293T cells assessed as inhibition of 2-APB evoked currents at 1 uM after 3 mins in presence of AM966 by whole-cell patch clamp assay
In short: (§1)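 Whole-cell voltage clamp of transiently transfected HEK293T cells co-expressing GFP, recorded 36-96 h post-transfection. Hold -60 mV; pipettes 3-7 MΩ. Bath 165 mM NaCl, 10 mM HEPES pH 7.3; pipette 140 mM KCl, 10 mM HEPES pH 7.3. Room temperature (~25 °C). IC50 from Hill fits of I/I0, the current ratio after vs before inhibitor; mean ± SEM.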

[2] = target: T1, Transient receptor potential cation channel subfamily V member 3 (Mus musculus) (UniProt Q8K424); experiment: Antagonist activity at mouse TRPV3 expressed in HEK293T cells assessed as inhibition of 2-APB evoked currents at 3 to 10 uM -60 mV holding potential by whole-cell patch clamp assay; in short: as §1
T1 sequence (whole entry): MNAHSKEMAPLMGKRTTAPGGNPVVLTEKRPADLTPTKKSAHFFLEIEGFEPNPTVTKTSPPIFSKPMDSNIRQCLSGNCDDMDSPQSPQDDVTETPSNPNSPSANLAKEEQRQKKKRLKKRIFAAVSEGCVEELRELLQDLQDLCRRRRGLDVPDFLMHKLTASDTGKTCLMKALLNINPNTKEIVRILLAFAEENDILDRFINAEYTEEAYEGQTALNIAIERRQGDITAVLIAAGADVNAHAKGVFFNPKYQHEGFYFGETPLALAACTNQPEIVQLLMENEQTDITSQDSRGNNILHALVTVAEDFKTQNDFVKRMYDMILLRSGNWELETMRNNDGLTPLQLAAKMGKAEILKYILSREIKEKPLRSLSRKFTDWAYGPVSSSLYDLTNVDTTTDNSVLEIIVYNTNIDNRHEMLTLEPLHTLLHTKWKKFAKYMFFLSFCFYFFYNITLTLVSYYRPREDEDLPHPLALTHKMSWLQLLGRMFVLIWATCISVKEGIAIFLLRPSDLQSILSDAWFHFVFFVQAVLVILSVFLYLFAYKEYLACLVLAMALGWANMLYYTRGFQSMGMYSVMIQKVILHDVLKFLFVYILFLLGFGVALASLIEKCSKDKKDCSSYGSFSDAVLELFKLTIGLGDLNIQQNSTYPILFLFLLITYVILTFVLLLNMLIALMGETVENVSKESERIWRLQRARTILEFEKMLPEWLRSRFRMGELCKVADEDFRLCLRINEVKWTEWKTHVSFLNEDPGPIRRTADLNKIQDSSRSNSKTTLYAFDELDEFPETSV

[3] = target: T2, Transient receptor potential cation channel subfamily V member 2 (Homo sapiens) (UniProt Q9Y5S1); experiment: Antagonist activity at TRPV2 in human PC3M cells assessed as inhibition of LPA-induced intracellular calcium levels at 100 uM Fluo-4 AM-based fluorescence assay
T2 sequence (whole entry): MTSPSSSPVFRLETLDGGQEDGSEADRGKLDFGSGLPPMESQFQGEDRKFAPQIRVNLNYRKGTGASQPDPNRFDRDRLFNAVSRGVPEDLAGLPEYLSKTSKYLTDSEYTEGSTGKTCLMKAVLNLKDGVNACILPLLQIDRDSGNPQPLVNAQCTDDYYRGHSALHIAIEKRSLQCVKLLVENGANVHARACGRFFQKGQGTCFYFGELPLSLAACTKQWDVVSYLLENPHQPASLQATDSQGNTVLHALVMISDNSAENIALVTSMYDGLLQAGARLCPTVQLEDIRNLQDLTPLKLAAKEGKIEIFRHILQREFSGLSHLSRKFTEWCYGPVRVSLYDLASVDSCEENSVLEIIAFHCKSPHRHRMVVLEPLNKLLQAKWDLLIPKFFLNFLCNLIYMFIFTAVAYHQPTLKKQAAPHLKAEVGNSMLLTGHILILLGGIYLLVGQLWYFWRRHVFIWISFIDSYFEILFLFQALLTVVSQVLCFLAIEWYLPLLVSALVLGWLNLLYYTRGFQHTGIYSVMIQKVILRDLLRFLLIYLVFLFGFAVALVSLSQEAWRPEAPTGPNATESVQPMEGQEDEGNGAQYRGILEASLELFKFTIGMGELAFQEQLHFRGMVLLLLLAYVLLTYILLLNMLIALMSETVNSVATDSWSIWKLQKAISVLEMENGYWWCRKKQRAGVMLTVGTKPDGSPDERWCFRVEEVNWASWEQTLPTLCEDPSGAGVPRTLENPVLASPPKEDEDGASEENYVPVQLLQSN
In short: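 PC-3M cells cultured 24 h, loaded with 2 μM Fluo-4 AM in HBSS for 45 min at 37 °C, then compound added. Cytoplasmic Ca2+ rise read as relative fluorescence at ex 485 / em 525 nm.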

[4] = system: T3, Transient receptor potential cation channel subfamily V member 2 (Mus musculus), Q9WTR1 [F467S]; experiment: Antagonist activity at mouse TRPV2 F467S mutant expressed in HEK293T cells assessed as inhibition of 2-APB evoked currents at 0.3 to 3 uM by whole-cell patch clamp assay; in short: as §1
T3 sequence (whole entry): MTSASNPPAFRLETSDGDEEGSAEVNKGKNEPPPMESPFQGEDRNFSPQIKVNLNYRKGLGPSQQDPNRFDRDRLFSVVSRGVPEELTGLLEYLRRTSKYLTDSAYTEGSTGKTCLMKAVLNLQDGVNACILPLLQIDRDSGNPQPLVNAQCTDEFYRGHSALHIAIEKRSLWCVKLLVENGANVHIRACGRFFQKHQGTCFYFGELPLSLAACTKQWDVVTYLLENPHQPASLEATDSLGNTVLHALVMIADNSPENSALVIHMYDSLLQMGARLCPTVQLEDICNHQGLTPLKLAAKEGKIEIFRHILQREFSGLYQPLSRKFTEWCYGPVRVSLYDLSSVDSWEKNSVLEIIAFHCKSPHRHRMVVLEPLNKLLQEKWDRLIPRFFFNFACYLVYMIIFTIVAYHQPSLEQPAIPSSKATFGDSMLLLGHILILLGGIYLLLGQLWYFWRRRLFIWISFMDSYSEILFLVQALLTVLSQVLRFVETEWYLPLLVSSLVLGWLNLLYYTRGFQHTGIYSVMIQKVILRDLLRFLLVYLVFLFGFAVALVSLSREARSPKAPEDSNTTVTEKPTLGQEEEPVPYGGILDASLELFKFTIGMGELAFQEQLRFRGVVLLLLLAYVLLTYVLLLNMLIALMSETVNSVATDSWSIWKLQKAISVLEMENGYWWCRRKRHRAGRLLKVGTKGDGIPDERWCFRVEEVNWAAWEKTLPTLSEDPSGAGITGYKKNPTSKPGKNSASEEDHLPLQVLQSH

Structure (SMILES): CCCN(C)c1cc(C(F)(F)F)nc(SCCC(=O)NCc2ccco2)n1
- inhibition [1]: inactive
- inhibition [2]: inactive
- inhibition [3]: Active
- inhibition [4]: inactive
